pIC50: −log10 of the molar value. Converted amounts (≈) assume the structure as drawn.
How the values were obtained:
[1] = target: H. influenzae PBP1b (Haemophilus influenzae, UniProt P45345); experiment: PBP competition assay with Bocillin FL; assay type: binding
Method in brief: (§1)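 H. influenzae Rd grown in supplemented BHI at 35°C (A600 0.6–0.7). Cells in KPN buffer (20 mM K-phosphate, 140 mM NaCl, pH 7.5), lysozyme-treated 30 min, French-pressed; membranes at 150,000 × g. Used 100–120 μg membrane protein. Test compound 10 min at 30°C, then Bocillin FL 100 μM final for 20 min. Gel fluorescence band volumes; IC50 from three assays of six concentrations.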

[2] = target: H. influenzae PBP3a/b (Haemophilus influenzae, UniProt P45059); experiment: PBP competition assay with Bocillin FL; assay type: binding
H. influenzae PBP3a/b, sequence (P45059 66-580 limits assumed): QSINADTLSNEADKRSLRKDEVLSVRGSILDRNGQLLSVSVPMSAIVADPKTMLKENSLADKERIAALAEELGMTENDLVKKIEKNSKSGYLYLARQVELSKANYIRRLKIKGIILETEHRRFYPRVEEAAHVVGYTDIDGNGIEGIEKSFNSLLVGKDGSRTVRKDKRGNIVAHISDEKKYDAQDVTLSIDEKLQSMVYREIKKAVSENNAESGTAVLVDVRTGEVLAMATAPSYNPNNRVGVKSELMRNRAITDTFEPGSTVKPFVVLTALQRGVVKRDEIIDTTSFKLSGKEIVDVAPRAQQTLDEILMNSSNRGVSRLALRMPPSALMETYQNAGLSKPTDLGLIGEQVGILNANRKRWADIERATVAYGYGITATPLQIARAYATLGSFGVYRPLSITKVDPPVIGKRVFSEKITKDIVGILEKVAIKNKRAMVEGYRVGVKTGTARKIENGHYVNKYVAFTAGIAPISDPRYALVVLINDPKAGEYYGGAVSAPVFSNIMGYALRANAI
Method in brief: as §1

[3] = target: S. pneumoniae PBP1a/b; experiment: PBP competition assay with Bocillin FL; assay type: binding, Streptococcus pneumoniae; conditions: S. pneumoniae R6 membranes; Bocillin FL 100 μM
Method in brief: (§2)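 S. pneumoniae R6 was grown on blood agar at 37°C under 5% CO2, then in BHI with agitation to A600 ~1.0. Cells in KPN buffer pH 7.5 were lysozyme-treated and French-pressed; membranes (30–40 μg protein) were used. Test compound 10 min at 30°C, then Bocillin FL 100 μM final for 20 min. SDS-PAGE fluorescence; IC50 from three assays of six concentrations.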

[4] = target: S. pneumoniae PBP2a/b; experiment: PBP competition assay with Bocillin FL; assay type: binding, Streptococcus pneumoniae; conditions: S. pneumoniae R6 membranes; Bocillin FL 100 μM
Method in brief: as §2

[5] = tested on: H. influenzae; experiment: Broth microdilution MIC; assay type: cell-based; conditions: Haemophilus influenzae
Method in brief: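 MICs by CLSI broth microdilution in cation-adjusted Mueller-Hinton broth. Strains grown in BHI broth at 35°C: E. coli K-12, P. aeruginosa 1771 and S. aureus ATCC 29213. H. influenzae Rd grown in BHI with Haemophilus test medium supplement (hemin and β-NAD, 15 μg/ml each).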

[6] = target: H. influenzae PBP5 (Haemophilus influenzae, UniProt P44466); experiment: PBP competition assay with Bocillin FL; assay type: binding
H. influenzae PBP5, sequence (P44466 19-393): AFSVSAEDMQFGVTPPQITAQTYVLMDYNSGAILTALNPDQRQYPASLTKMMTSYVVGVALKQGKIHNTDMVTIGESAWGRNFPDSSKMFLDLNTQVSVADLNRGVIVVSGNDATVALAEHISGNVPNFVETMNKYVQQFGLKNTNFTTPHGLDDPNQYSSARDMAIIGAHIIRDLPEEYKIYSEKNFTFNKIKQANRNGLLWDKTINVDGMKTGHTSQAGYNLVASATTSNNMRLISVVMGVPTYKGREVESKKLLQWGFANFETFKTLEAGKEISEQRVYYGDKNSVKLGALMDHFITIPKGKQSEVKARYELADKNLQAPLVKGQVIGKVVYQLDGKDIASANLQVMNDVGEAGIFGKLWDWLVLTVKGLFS
Method in brief: as §1

[7] = target: S. pneumoniae PBP2X (Streptococcus pneumoniae, UniProt P59676); experiment: PBP competition assay with Bocillin FL; assay type: binding
S. pneumoniae PBP2X, sequence (P59676 whole entry): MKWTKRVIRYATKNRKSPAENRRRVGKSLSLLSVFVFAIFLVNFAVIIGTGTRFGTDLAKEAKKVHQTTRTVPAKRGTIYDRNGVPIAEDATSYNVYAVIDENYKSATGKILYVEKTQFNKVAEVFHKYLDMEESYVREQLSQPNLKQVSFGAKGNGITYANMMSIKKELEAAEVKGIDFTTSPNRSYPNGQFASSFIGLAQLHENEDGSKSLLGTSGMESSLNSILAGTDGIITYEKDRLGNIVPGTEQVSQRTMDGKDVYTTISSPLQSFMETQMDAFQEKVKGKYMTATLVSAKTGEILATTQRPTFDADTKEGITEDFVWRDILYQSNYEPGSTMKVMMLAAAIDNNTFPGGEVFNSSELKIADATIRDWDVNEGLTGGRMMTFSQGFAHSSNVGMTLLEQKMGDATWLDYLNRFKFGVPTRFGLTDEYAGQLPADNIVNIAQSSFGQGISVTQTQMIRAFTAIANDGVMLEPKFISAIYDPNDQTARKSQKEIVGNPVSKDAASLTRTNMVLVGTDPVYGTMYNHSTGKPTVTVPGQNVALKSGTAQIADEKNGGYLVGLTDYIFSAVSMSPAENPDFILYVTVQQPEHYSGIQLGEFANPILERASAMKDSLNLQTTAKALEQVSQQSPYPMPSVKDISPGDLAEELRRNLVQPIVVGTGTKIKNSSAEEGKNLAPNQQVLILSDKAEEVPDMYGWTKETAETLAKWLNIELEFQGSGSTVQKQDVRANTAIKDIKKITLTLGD
Method in brief: as §2

[8] = target: H. influenzae PBP1a (Haemophilus influenzae, UniProt P31776); experiment: PBP competition assay with Bocillin FL; assay type: binding
H. influenzae PBP1a, sequence (P31776 whole entry): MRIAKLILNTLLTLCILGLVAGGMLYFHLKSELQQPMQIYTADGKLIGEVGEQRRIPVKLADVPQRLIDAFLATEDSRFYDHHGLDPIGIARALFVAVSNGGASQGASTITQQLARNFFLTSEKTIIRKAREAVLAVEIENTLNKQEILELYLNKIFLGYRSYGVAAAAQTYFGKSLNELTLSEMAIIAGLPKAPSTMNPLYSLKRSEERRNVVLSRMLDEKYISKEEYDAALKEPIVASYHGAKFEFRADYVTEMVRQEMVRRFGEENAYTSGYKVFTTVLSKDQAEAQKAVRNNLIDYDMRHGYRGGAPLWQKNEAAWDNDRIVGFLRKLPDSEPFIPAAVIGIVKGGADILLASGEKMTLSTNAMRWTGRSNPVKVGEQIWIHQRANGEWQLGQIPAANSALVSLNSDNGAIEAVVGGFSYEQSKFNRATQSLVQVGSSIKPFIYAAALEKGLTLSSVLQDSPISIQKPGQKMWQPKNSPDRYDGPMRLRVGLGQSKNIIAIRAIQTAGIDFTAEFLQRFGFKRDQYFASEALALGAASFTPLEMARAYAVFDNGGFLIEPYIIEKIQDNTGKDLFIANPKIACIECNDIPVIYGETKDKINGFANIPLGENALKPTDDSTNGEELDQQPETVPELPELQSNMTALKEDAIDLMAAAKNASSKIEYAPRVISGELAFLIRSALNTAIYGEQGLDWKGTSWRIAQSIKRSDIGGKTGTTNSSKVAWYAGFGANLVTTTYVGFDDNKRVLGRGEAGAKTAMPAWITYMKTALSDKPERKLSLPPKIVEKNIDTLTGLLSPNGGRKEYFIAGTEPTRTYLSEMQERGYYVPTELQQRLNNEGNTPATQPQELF
Method in brief: as §1

[9] = target: H. influenzae PBP2 (Haemophilus influenzae, UniProt P44469); experiment: PBP competition assay with Bocillin FL; assay type: binding
H. influenzae PBP2, sequence (P44469 whole entry): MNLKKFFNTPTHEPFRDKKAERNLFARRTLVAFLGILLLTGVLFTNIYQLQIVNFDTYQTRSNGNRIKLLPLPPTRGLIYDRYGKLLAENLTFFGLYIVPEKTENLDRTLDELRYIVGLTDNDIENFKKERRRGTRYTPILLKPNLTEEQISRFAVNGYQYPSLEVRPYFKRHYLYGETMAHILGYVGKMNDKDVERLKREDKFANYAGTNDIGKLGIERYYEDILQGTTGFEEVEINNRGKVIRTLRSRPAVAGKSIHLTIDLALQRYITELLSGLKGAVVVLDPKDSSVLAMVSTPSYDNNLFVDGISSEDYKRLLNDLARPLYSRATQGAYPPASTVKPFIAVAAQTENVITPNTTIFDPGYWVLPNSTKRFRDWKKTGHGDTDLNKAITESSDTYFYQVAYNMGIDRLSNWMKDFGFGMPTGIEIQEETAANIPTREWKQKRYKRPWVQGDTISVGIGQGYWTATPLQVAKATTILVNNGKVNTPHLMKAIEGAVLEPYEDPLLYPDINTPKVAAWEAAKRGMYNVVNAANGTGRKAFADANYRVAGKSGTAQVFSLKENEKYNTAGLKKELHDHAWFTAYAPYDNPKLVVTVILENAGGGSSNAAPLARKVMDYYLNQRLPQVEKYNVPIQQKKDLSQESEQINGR
Method in brief: as §1

[10] = target: H. influenzae PBP4 (Haemophilus influenzae, UniProt P45161); experiment: PBP competition assay with Bocillin FL; assay type: binding
H. influenzae PBP4, sequence (P45161 27-479): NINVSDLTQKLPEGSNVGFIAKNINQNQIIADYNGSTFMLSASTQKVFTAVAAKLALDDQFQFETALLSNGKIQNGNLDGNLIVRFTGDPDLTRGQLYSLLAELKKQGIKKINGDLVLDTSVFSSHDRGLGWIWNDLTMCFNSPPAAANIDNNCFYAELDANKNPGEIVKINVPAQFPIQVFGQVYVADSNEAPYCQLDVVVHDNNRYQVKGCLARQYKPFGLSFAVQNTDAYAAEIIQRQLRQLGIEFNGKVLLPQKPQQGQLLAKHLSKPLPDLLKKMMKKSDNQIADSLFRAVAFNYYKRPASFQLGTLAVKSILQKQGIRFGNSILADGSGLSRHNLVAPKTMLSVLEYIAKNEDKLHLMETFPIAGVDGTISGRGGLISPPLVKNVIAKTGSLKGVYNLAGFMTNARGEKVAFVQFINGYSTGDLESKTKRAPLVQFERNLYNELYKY
Method in brief: as §1

H. influenzae PBP1b, sequence (P45345 whole entry): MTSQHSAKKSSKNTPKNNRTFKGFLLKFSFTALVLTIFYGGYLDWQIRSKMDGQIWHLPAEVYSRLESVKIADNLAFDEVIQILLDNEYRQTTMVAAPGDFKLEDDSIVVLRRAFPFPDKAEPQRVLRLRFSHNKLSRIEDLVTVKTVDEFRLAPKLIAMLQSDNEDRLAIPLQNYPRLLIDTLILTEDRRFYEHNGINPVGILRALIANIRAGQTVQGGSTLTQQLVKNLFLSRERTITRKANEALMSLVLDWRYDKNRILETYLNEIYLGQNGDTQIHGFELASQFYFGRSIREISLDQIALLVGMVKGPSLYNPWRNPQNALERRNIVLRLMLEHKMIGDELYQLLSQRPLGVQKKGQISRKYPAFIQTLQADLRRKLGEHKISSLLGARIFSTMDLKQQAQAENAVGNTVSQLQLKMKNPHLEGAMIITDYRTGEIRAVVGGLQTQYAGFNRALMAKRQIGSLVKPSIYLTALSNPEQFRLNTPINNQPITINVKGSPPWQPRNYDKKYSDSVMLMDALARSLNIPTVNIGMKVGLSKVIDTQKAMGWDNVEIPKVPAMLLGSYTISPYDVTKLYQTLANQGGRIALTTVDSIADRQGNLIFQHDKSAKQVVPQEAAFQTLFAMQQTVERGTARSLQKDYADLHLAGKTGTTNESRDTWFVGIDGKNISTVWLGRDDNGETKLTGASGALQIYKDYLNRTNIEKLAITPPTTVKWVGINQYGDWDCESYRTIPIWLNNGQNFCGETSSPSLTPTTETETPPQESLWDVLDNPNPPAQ

pIC50 [1]: < 3.92
pIC50 [2]: < 3.92
Relative binding (IC50) for PBP 1a/b [3]: >64 µg/mL
Relative binding (IC50) for PBP 2a/b [4]: >64 µg/mL
MIC [5]: 64 µg/mL (≈ 241 µM)
pIC50 [6]: < 3.92
pIC50 [7]: < 3.62
pIC50 [8]: < 3.92
pIC50 [9]: 4.95
pIC50 [10]: < 3.92
Structure (SMILES): NC(=O)[C@@H]1CC[C@@H]2CN1C(=O)N2OS(=O)(=O)O [AVI, avibactam]
